# PubChem BioAssay AID720543 (The Scripps Research Institute Molecular Screening Center, 2013)
# The campaign covered roughly 370,000 compounds. About 2,000 (0.54%) were called active. The list comes from a sample in which actives are over-represented; it also holds similar structures and randomly drawn compounds. Unmarked numbers belong to inactive results.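 Rule for the calls: active = inhibition exceeding the mean over every tested compound plus 3 SD (cut at about 30% in these data); inactive = the rest.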
# Molecular target: (Lyso)-N-acylphosphatidylethanolamine lipase (Mus musculus) (UniProt Q8VD66)
# Assay: mouse ABHD4 hydrolase activity blockers – biochemical, fluorescence polarization, primary screen (AID 720543);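 note: 0% = plate median of compound wells and 100% = S159A mutant with DMSO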
# Conditions: purified mABHD4, FP-Rh probe fluorescence polarization; at 8.92 µM; hits give high values
# How it was run: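 System: mouse ABHD4 enzyme, wild type / Medium: HEPES pH 7.0, NaCl, Pluronic buffer / Reagent: FP-Rh activity-based fluorescent probe / Control set: S159A mutant high control, sample median low control / Detection: fluorescence polarization with parallel and perpendicular emission, 525/598 nm / Schedule: 45 min + 60 min at 25 °C / Compound dosing: 8.92 µM, single dose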
# (Lyso)-N-acylphosphatidylethanolamine lipase (Mus musculus), sequence (Q8VD66 whole entry, looked up): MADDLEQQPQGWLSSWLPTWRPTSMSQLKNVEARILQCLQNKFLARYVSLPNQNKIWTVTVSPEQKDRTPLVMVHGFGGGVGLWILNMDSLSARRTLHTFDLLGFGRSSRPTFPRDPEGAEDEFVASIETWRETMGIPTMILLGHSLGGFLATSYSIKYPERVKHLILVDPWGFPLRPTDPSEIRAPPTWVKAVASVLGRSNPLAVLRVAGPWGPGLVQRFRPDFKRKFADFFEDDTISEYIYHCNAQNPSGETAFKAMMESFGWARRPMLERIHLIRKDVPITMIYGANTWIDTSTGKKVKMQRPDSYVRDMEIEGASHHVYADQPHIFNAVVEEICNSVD
row,SMILES,inhibition
1,NC(=O)CCC(NS(=O)(=O)c1ccc(Cl)cc1)C(=O)NCc1ccccc1Cl (configuration not stated),1.64%
2,CSc1nc2sc3c(c2c(=O)[nH]1)CCc1ccccc1-3,4.16%
3,O=C(c1cccc(C(F)(F)F)c1)N1CC[C@H]2[C@H](CCCN2Cc2cc(F)cc(F)c2)C1,-3.78%
4,O=S(=O)(/N=C(/Nc1ccccc1)c1ccccc1)c1cccs1,1.09%
5,CCOC(=O)Cn1c2c(n(-c3ccc(F)cc3)c1=O)C=C(c1ccccc1)[C@@H](C)C(C(=O)N(C)C1CCCCC1)=C2,34.2% (active)
6,O=C(N1CCOCC1)N1CC[C@H]2[C@H](CCCN2Cc2ccc(F)cc2)C1,4.72%
7,CC(=O)Nc1ccc(NC(=O)CSC2=NS(=O)(=O)c3ccccc3N2)cc1,0.67%
8,CC1(C)CC(=O)C(C2c3ccccc3S(=O)(=O)c3ccccc32)C(=O)C1,0.77%
9,O=C(OCc1ccccc1F)c1ccc2c(c1)OCCO2,1.07%
10,O=C(NCc1cccs1)C1CCCN(S(=O)(=O)c2ccc([N+](=O)[O-])cc2)C1 (configuration not stated),4.68%
11,COc1ccc(-c2ccccc2C2Cc3nnccc3CN2C(=O)Nc2ccccc2)cc1 (configuration not stated),-13%
12,CCCNC(=O)CN(Cc1ccccc1F)S(=O)(=O)c1ccc(C)cc1,-5.78%
13,Cc1cc(C(=O)N/N=C/c2ccc(O)c([N+](=O)[O-])c2)c(C)n1-c1ccc(F)cc1,37.5% (active)
14,CC(C)c1ccc(NC(=S)NNc2ccc(Cl)c(C(=O)O)c2)cc1,37.3% (active)
15,CCC1(C)Cc2c(sc3nnn(CC(=O)Nc4ccc(Cl)cc4)c(=O)c23)CO1 (configuration not stated),-18.9%
16,COc1cc(C(=O)Nn2c(O)c(C3=c4ccccc4=NC3=O)sc2=S)ccc1O,57.7% (active)
17,CCC(CO)Oc1cc(NC(=O)c2cccc(F)c2)c2ncn(C(C)C)c2c1 (configuration not stated),44.4% (active)
18,CCOc1c(Br)cc(/C=C2\C(=O)N(CCC#N)N=C2C)cc1OC,-10.7%
19,CC1=C(C/C=C(\C)CCCC(C)CCCC(C)CCCC(C)C)C(=O)c2ccccc2C1=O (configuration not stated),-0.54%
20,COC(=O)C1CCCCN1C(=O)c1ccc(OC2CCN(C(C)=O)CC2)c(OC)c1 (configuration not stated),-4.35%
21,CCc1ccccc1NC(=S)Nc1cc(OC)c(NC(=O)C(C)C)cc1OC,33.4% (active)
22,COCCNC(=O)c1cc2c(Br)ccc(Br)c2nc1N,-4.62%
23,Clc1ccc(-n2c(SC/C=C/c3ccccc3)nnc2-c2ccco2)cc1,-10.5%
24,CC(C)CNS(=O)(=O)CC1NCCc2ccccc21 (configuration not stated),3.38%
25,O=C(N/N=C/c1ccc(O)c(O)c1)C1c2ccccc2Oc2ccccc21,26.1%
26,COc1cc(/C=C2/C(=O)NN(c3cccc(Cl)c3)C2=O)cc(Br)c1O,38.5% (active)

row,SMILES,inhibition
1,CCOc1ccc2nc(NCCNC(=O)C(C)(C)C)c(C)cc2c1,-2.62%
2,Cc1nc2sccn2c(=O)c1S(=O)(=O)NCCc1ccccc1,0.82%
3,C[C@H]1[C@H](NC(=O)c2cccc(N(C)C)c2)CC[C@@]23CCCN2C(=O)CCC[C@@H]13,4.02%
4,CCC(C)[C@@H](C(=O)OC)N(CCc1cn(Cc2ccccc2)nn1)S(=O)(=O)c1ccccc1Br (some centres not stated),-6.72%
5,COCCCNC(=O)C[C@H]1C[C@@]2(C(=O)OC)C(=C[C@H](C(C)(C)C)O[C@@H]2C)N(Cc2ccc3c(c2)OCO3)C1=O,1.21%
6,Cc1cc2ccccc2n1CCNC(=O)COc1ccc2ccccc2c1,40.9% (active)
7,COc1ccc(C2Nc3ccccc3C(=O)N2Cc2cccs2)cc1COc1c(C)cccc1C (configuration not stated),-15.8%
8,O=C1C(=O)N(Cc2ccc(-c3ccsc3)cc2)c2ccc(OC(F)(F)F)cc21,1.83%
9,C[C@@H](NC(=O)OC(C)(C)C)c1nnc(S(=O)(=O)Cc2ccccc2)o1,11.2%
10,Cc1cc(C)n2ncc(C(=O)Nc3ccc4c(c3)OCCO4)c2n1,1.04%
11,Cc1cc(C)cc(NC(=O)N2CCC(N(C)CCC(C)C)CC2)c1,-1.26%
12,CCOC(=O)[C@@]12CCC3=C1N(CCC3)C(=O)[C@H](CC(=O)N1CCN(C(=O)c3ccco3)CC1)C2,2.38%
13,CN(C)c1ccc(C(CC(=O)O)C(=O)O)cc1 (configuration not stated),24.1%
14,O=C1[C@@H](c2ccccc2)[C@@H](c2ccccc2)N1c1ccccc1,-3.86%
15,Cc1oc2cc([N+](=O)[O-])c(O)c([N+](=O)[O-])c2c1C(=O)c1ccc(Br)cc1,8.71%
16,CCn1c(/C=C/Nc2ccccc2)[n+](CC)c2ccc(C(=O)OCC(F)(F)F)cc21,-4.64%
17,CC(=O)Nc1ccc(S(=O)(=O)NC(C)C(=O)OCC(=O)NC2CCCC2)cc1 (configuration not stated),-2.25%
18,CCOc1ccc(Br)cc1CSC(=N)N,4.65%
19,O=C(COC(=O)c1ccc(O)cc1O)c1ccc2c(c1)OCCO2,36.5% (active)
20,Cc1ccc2c(C)c(C(=O)N(C)CCC3CCCCO3)oc2c1C (configuration not stated),2.89%
21,COC(=O)[C@]12C[C@H](CC(=O)NCc3ccccc3)C(=O)N(CCc3ccc(OC)c(OC)c3)C1=C[C@H](C(C)(C)C)O[C@@H]2C,4.6%
22,CCN(CC(=O)NCc1cccs1)C(=O)c1cccc(S(=O)(=O)Nc2ccccc2OC)c1,-5.42%
23,O=C(/C=C/c1ccc([N+](=O)[O-])cc1)NCCSCc1ccco1,-1.92%
24,CC(C)(C)c1ccc(C(=O)Nc2cc(Cl)c(Br)cc2C(=O)O)cc1,-156%
25,CC(C)(C)c1ccc(S(=O)(=O)NCC2CCN(C(=O)C(=O)c3cc4ccccc4o3)CC2)cc1,-26.4%
26,O=C(COc1ccc(-c2ccccc2)cc1)NN=C1CCCC1,0.58%
